Read-outs that look alike come from different tables or passages of the source. One block for each molecule: values may come before it.
What was measured:
[1] = system: Pfeiffer; details: data in the literature; cited from earlier work
[2] = system: Toledo; details: data in the literature; cited from earlier work
[3] = system: WSU-DLCL2; details: data in the literature; cited from earlier work
[4] = system: PI3Kα; details: cited from earlier work
[5] = system: OCI-LY19; details: data in the literature; cited from earlier work
[6] = system: PI3Kγ; details: cited from earlier work
[7] = target: PI3Kα (Mus musculus, UniProt P42337); assay: Cell-based pAKT AlphaLISA, IGF-1 stimulated C2C12 cells
Chain of PI3Kα (P42337 whole entry): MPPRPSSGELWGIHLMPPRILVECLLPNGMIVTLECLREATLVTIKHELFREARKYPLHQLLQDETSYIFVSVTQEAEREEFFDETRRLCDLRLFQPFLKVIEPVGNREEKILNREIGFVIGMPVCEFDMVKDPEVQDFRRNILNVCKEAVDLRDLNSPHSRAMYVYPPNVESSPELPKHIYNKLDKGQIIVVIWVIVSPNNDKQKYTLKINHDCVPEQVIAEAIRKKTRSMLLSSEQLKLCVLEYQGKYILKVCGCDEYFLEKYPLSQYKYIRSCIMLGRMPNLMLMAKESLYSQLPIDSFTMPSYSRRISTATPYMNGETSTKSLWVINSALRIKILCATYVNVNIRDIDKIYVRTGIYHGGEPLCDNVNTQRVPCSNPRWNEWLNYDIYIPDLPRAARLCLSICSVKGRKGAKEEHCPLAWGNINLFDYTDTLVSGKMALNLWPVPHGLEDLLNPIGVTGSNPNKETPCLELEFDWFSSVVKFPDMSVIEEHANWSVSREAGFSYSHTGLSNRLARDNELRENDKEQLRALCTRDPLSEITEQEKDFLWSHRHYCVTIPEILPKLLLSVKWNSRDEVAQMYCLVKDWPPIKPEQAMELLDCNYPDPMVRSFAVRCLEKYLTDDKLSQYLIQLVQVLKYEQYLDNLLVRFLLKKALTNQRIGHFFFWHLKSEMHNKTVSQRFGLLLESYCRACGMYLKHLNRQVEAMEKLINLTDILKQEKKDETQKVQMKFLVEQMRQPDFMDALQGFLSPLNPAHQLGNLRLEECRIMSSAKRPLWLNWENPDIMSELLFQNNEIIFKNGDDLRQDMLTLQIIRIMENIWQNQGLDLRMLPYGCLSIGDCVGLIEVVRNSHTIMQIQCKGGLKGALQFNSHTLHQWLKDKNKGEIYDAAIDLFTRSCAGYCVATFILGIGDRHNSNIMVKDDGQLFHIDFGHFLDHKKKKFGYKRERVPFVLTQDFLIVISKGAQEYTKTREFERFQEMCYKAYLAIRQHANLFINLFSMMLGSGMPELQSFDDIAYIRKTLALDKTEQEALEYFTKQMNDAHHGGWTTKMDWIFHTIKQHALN
Chain of PI3Kα (P26450 whole entry partner): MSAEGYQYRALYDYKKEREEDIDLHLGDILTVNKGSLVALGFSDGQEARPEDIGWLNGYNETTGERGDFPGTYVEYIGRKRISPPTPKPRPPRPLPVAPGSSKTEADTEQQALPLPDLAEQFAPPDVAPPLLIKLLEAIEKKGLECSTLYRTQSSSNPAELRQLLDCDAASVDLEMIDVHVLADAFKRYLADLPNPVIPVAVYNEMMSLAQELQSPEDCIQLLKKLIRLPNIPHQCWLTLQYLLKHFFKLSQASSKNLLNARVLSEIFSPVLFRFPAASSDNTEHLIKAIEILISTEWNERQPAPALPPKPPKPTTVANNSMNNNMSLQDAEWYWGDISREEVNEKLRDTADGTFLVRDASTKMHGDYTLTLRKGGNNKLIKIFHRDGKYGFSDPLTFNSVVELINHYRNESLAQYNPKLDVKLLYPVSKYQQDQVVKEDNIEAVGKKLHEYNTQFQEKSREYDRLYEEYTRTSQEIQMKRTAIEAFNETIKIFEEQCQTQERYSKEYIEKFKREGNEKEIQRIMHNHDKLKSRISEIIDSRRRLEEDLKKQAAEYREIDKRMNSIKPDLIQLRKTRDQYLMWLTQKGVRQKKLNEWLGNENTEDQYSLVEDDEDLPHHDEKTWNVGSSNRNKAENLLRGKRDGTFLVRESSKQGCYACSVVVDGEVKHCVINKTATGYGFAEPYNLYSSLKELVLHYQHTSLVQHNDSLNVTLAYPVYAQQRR

[8] = target: PI3Kγ (Mus musculus, UniProt Q9JHG7); assay: Cell-based pAKT AlphaLISA, C5a stimulated RAW264.7 cells
Chain of PI3Kγ (Q9JHG7 whole entry): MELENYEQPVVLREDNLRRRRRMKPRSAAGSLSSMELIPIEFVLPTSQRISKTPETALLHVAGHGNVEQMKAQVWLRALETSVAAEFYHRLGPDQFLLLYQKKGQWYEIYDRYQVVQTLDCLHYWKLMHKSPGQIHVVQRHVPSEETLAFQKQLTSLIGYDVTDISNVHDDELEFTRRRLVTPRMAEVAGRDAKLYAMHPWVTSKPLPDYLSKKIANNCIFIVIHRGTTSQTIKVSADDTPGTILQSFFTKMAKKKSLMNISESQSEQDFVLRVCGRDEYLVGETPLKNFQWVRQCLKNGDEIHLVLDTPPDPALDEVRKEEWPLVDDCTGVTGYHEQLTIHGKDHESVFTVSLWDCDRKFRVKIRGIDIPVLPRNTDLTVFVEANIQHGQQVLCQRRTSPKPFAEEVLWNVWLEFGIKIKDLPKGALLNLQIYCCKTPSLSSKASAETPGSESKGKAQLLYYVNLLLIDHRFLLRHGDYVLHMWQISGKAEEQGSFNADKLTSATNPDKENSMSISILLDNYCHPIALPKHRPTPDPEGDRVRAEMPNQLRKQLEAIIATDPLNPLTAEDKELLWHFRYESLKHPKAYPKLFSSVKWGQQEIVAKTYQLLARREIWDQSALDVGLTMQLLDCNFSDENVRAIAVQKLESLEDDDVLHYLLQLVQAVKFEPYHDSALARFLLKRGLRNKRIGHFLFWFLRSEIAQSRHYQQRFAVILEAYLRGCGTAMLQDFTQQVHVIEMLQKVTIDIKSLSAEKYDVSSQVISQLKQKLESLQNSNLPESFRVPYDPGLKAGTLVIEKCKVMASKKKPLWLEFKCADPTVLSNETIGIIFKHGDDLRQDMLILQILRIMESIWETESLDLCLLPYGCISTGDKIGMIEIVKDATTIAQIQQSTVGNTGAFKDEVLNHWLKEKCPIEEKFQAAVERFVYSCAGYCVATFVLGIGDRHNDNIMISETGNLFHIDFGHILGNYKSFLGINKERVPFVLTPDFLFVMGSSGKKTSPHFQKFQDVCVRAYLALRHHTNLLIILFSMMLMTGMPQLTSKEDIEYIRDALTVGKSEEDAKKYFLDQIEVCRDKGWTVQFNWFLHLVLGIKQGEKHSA
Summary of the method: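 RAW264.7 cells (DMEM, 10% FBS, penicillin/streptomycin, 37 °C) were stimulated with 80 ng/mL C5a for 5 min and given ten test-compound concentrations (0–100 µM) in triplicate. The PI3Kδ comparator used Raji cells stimulated with 3 µg/mL anti-IgM F(ab')2 for 10 min, dosed 0–3000 nM. pAKT was quantified by AlphaLISA, and IC50 was taken from signal–concentration curves.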

[9] = Pharmacokinetics in xenograft model; type: in vivo, SCID mice; details: CB17 SCID, mouse, plasma, po
Summary of the method: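 CB17 SCID mice bearing subcutaneous SU-DHL-6 tumours received test compound orally once daily in 1% carboxymethylcellulose/0.5% Tween 80. Heparinised blood was drawn predose and at 10, 30, 60, 120, 360, 600 and 1440 min on days 1 and 14. Plasma was spun at 4500 rpm, 10 min, 4 °C, then assayed by LC-MS/MS against a stable-isotope internal standard. Sub-LLOQ values were excluded.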

[10] = system: PI3Kδ signaling; details: read-out: EC50 of inhibition of PI3Kδ signaling; cell-based assay; cited from earlier work
[11] = 100 mg/kg, 100 mg/kg once daily oral, day 1
[12] = 100 mg/kg, 100 mg/kg once daily oral, day 14
[13] = 200 mg/kg, 200 mg/kg once daily oral, day 1
[14] = 200 mg/kg, 200 mg/kg once daily oral, day 14

Structure (SMILES): COc1c(OCCCN2CCOCC2)ccc2c1N=C(NC(=O)c1cnc(N)nc1)N1CCN=C21 [Copanlisib]
IC50 [1]: 0.849 nM
IC50 [2]: 3500 nM
IC50 [3]: 123 nM
IC50 [5]: 1990 nM

IC50 [7]: > 30000 nM
IC50 [8]: 1120 nM
AUC(0-t) [9, 11]: 6930 ng·h/mL
AUC(0-t) [9, 12]: 5520 ng·h/mL
Cmax [9, 11]: 4.17 ± 9.89 µM
Cmax [9, 12]: 5.05 ± 6.05 µM
half-life ([9]; 100 mg/kg, T1/2, 100 mg/kg once daily oral, day 1): 3.4 ± 2 h
half-life ([9]; 100 mg/kg, T1/2, 100 mg/kg once daily oral, day 14): 1.8 ± 0.6 h
Tmax [9, 11]: 0.7 ± 0.3 h
Tmax [9, 12]: 0.4 ± 0.2 h
AUC(0-t) [9, 13]: 29900 ng·h/mL
AUC(0-t) [9, 14]: 22400 ng·h/mL
Cmax [9, 13]: 11.1 µM
Cmax [9, 14]: 8.09 ± 0.93 µM
half-life ([9]; 200 mg/kg, T1/2, 200 mg/kg once daily oral, day 1): 1.9 ± 0.5 h
half-life ([9]; 200 mg/kg, T1/2, 200 mg/kg once daily oral, day 14): 4.3 ± 1.1 h
Tmax [9, 13]: 0.8 ± 0.3 h
Tmax [9, 14]: 0.7 ± 0.3 h
Structure (SMILES): CC[C@H](Nc1ncnc2[nH]cnc12)c1nc2cccc(F)c2c(=O)n1-c1ccccc1 [Idelalisib]
EC50 [10]: 8.9 nM

Reference: PMC7586065 (Neoplasia (New York, N.Y.), 2020)
